The text below walks through data of ChEMBL document CHEMBL5113423, “Discovery and preclinical profile of sudapyridine (WX-081), a novel anti-tuberculosis agent” (Bioorg Med Chem Lett, 2022).

In series [1] the target is Cytochrome P450 2C19 (Homo sapiens, UniProt P33261). Kind of series: Inhibition of CYP2C19 (unknown origin). The format is ADME. The method, boiled down: (§1)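 Each CYP isoform screened for inhibition at a single test concentration of 10 μM.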
For series [2], the system named is Mycobacterium tuberculosis. Kind of series: Antimycobacterial activity against drug-sensitive Mycobacterium tuberculosis assessed as mycobacterial growth inhibition. Type of series: functional.
Series [3] in a line: Drug concentration in Sprague-Dawley rat lung at 5 mg/kg,po measured after 96 hrs. The note with it: read-out: Ct. Type of series: ADME, organism-based. The method, boiled down:
(§2)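 Tissue distribution study in CD-1 mice (6.25 mg/kg oral) and SD rats (5.0 mg/kg oral). Lung concentration (ng/g) and plasma concentration (ng/mL) measured 96 h after dosing. Lung/plasma ratio is lung concentration divided by plasma concentration.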

Series [4] has as its system Mycobacterium tuberculosis. Kind of series: Antimycobacterial activity against Mycobacterium tuberculosis H37Rv assessed as mycobacterial growth inhibition by low oxygen recovery assay. Type of series: functional. The method, boiled down: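 M. tuberculosis H37Rv under hypoxic conditions, low-oxygen recovery assay (LORA) following Cho et al. Read-out is MIC.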
Series [5] in a line: Apparent permeability across basolateral side to apical side in dog MDCK cells. Type of series: ADME, cell-based, Canis lupus familiaris.
Series [6] concerns the target Cytochrome P450 2C9 (Homo sapiens, UniProt P11712). Kind of series: Inhibition of CYP2C9 (unknown origin). Type of series: ADME. The method, boiled down:
as §1

Series [7] can be described thus: AUC in Sprague-Dawley rat at 200 mg/kg,po measured after 12 days. Type of series: ADME, organism-based. More on the design: time 12 day, dose 200 mg/kg, route po. Particulars: in vivo. The method, boiled down: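 14-day pilot toxicology study in rats, 8 males and 8 females per dose level. Daily oral dosing, with 200 mg/kg as the high dose. Drug exposure is reported as AUC in µM·h.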

Series [8] is described as follows: Ratio of drug concentration in Sprague-Dawley rat lung to plasma at 5 mg/kg,po measured after 96 hrs. The format is ADME, organism-based. The method, boiled down:
as §2

Series [9] can be described thus: Drug concentration in Sprague-Dawley rat plasma at 5 mg/kg,po measured after 96 hrs. Type of series: ADME, organism-based. The method, boiled down: as §2
The nature of series [10]: Toxicity in Beagle dog assessed as effect on electrocardiogram at 200 mg/kg,po. The format is organism-based, Canis lupus familiaris. The note with it: in vivo. The method, boiled down: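 14-day GLP toxicology study in Beagle dogs; oral dosing once daily at 200 mg/kg, given in parallel with the reference drug. ECG recorded daily to detect qualitative changes and QTc interval prolongation.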

Series [11] in a line: Drug concentration in CD-1 mouse lung at 6.25 mg/kg,po measured after 96 hrs. The format is ADME, organism-based. Particulars: read-out: Ct. The method, boiled down: as §2
A short description of series [12]: Toxicity in Sprague-Dawley rat assessed as death at 200 mg/kg,po measured after 12 days. The format is organism-based. The note with it: in vivo, 288 h, time 12 day.
In series [13] the test system is Mycobacterium tuberculosis. Kind of series: Antimycobacterial activity against Mycobacterium tuberculosis H37Rv assessed as mycobacterial growth inhibition by microplate alamar blue assay. The format is functional. The method, boiled down: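 M. tuberculosis H37Rv under normoxic conditions, microplate alamar blue assay (MABA) following Cho et al. Read-out is MIC.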

Series [14] can be described thus: Cytotoxicity against African green monkey Vero cells. Particulars: chlorocebus sabaeus. Type of series: toxicity, cell-based.
Series [15] in a line: Ratio of drug concentration in CD-1 mouse lung to plasma at 6.25 mg/kg,po measured after 96 hrs. The format is ADME, organism-based. The method, boiled down:
as §2

Series [16] is described as follows: Cytotoxicity against human HeLa cells. Type of series: toxicity, cell-based.
For series [17], the target named is Cytochrome P450 2D6 (Homo sapiens, UniProt P10635). Kind of series: Inhibition of CYP2D6 (unknown origin). The format is ADME. The method, boiled down: as §1
Series [18] in a line: Plasma protein binding in human assessed as bound fraction. Type of series: ADME, cell-free. The note with it: read-out: PPB.
The nature of series [19]: Apparent permeability across apical side to basolateral side in dog MDCK cells. Type of series: ADME, cell-based, Canis lupus familiaris.
Series [20] can be described thus: Plasma protein binding in rat assessed as bound fraction. The format is ADME, cell-free. Particulars: read-out: PPB.
The target in series [21] is T1, Cytochrome P450 1A2 (Homo sapiens, UniProt P05177).
T1 sequence (P05177 whole entry): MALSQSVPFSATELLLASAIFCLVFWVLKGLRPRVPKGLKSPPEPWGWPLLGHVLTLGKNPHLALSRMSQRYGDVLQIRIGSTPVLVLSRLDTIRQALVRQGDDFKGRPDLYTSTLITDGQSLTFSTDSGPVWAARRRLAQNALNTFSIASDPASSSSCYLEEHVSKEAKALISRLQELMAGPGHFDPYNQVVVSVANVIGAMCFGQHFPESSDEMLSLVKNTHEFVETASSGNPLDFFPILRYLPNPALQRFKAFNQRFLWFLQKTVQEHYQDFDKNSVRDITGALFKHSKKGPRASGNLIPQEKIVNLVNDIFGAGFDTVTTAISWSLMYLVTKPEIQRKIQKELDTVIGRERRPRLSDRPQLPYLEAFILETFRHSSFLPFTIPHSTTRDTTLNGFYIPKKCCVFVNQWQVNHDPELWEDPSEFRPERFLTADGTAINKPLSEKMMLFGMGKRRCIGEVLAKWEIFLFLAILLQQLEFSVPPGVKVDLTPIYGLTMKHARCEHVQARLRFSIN
Kind of series: Inhibition of CYP1A2 (unknown origin). The format is ADME. The method, boiled down:
as §1

Series [22] is described as follows: Drug concentration in CD-1 mouse plasma at 6.25 mg/kg,po measured after 96 hrs. The format is ADME, organism-based. The method, boiled down:
as §2

The structures appear in SMILES notation. Converted amounts (≈) assume the structure as drawn. Where only a bound is given, the exact number is not on record here.

Sequence of Cytochrome P450 2D6 (P10635 whole entry): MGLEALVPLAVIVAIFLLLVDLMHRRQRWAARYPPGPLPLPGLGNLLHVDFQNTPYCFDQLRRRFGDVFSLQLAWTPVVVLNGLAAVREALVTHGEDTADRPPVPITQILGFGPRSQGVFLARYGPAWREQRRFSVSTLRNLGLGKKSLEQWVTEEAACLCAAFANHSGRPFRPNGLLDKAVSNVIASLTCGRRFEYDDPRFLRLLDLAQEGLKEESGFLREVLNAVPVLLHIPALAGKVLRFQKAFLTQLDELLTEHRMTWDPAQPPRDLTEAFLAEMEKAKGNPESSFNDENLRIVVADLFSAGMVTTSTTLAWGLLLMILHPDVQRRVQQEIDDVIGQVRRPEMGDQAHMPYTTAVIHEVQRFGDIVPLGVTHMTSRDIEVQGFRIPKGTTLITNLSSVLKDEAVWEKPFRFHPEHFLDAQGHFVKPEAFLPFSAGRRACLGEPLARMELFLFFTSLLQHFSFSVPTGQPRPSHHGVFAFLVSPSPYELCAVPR
Sequence of Cytochrome P450 2C9 (P11712 whole entry): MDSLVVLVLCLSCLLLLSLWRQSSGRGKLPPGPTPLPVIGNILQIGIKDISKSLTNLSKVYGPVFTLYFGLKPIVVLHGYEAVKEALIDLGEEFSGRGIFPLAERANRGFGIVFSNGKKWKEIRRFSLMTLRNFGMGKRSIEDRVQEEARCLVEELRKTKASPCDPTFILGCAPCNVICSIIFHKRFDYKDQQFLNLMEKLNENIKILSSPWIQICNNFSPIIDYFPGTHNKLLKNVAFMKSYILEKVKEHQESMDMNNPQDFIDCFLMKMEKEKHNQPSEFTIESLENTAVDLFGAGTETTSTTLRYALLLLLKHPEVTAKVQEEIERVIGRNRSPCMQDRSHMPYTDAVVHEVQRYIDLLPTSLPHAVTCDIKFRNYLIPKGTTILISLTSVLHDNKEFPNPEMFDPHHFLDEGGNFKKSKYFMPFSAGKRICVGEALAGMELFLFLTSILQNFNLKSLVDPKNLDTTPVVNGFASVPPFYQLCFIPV
Sequence of Cytochrome P450 2C19 (P33261 whole entry, canonical isoform): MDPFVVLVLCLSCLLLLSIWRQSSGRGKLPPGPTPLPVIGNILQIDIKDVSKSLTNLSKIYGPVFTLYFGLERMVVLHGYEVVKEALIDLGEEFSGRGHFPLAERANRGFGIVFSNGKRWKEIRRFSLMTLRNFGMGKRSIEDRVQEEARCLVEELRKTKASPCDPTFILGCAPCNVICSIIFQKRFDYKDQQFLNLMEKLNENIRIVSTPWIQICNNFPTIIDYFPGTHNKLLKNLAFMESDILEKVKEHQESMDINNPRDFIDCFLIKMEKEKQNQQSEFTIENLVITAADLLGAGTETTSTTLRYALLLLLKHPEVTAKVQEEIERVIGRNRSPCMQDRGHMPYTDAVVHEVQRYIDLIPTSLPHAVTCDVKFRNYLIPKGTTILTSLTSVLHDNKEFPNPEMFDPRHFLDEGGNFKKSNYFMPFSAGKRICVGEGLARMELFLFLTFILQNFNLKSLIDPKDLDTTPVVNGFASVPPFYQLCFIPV

For `COc1nc2ccc(Br)cc2cc1[C@@H](c1ccccc1)[C@@](O)(CCN(C)C)c1cccc2ccccc12` [BEDAQUILINE], the half-maximal inhibitory concentration (IC50) in [1], in series [6], in [17] and in series [21] was more than 10 µM throughout. Besides, the MIC50 in [2] amounted to 0.029 µg/mL (≈ 0.0522 µM). Moreover, the MIC90 in series [2] was determined as 0.043 µg/mL (≈ 0.0774 µM). The concentration at 96 h in [3] was 58.8 ng/g; in series [9], 1.52 ng/mL; in series [11] it was 135 ng/g; in series [22], 4.56 ng/mL. The figures for the MIC in series [4] and in [13] were less than 0.2 µg/mL and 0.03 µg/mL (≈ 0.054 µM), respectively. Besides, the apparent permeability from basolateral to apical (Papp B→A) in [5] worked out at 0.09 ×10⁻⁶ cm/s. The molecule also came in with an AUC at 288 h in [7] of 109 µM·h. For the same molecule, the results for the Kp at 96 h in [8] and in series [15] were 38.7 and 29.6, respectively. Further, the Activity in series [10] is given as 10%; in [12], “Toxic”. For the same molecule, the CC50 in [14] is more than 50 µg/mL; in [16] it was more than 64 µg/mL. Besides, the fraction unbound in series [18] and in [20] was less than 0.01 in each case. The Papp A→B in series [19] was found to be 0.06 ×10⁻⁶ cm/s.
